A short description of test [1]: Molar concentration required to give a sensitizer enhancement ratio of 1.6 in hypoxic […] (V79) cells. The format is functional, Cricetulus griseus. The method in brief: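 Hypoxic Chinese hamster V79-379A cells irradiated in vitro with compound present; C1.6 = molar concentration of compound giving a sensitizer enhancement ratio of 1.6.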
Test [2] concerns V79-379A (Chinese hamster lung fibroblasts). In words: Cytotoxicity in nitrogen (MMT assay).
Test [3] shares this test system. The experiment in a line: Cytotoxicity in air (MMT assay).
The nature of test [4]: Differential toxicity expressed as the ratio of C50 (air) to C50 (nitrogen). The class given is functional. In outline:
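Differential toxicity = C50(air)/C50(N2), with each C50 from the MTT assay on V79-379A cells under air or nitrogen; mean of at least three experiments.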

The nature of test [5]: Compound was tested for persistent physical or behavioral effects in C3H/He mice. The format is functional, Mus musculus. In outline: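 Toxicity screen in C3H/He mice: single injection as PBS (pH 7.3) solution or suspension, 0.5 or 1.0 mL per 25 g body weight, doses raised until solubility or toxicity limited; animals watched for acute, severe or persistent physical or behavioural changes (e.g. piloerection, respiration rate, locomotor activity for about 1 h).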

As to `CC1(C)CN1CC(O)CNC(=O)c1ccc([N+](=O)[O-])o1` (configuration not stated), the C1.6 in test [1] is recorded as 0.04 mM. In addition, the C50 is 0.075 mM in test [2] and 0.15 mM in test [3]. Also, the d tox in test [4] came out at 2.

Consider `C[C@@H]1[C@H](C)N1CC(O)CNC(=O)/C=C/c1ccc([N+](=O)[O-])o1` (some centres not stated), for which, in test [1], the C1.6 was determined as 0.035 mM. Further, the C50 is 0.04 mM in test [2] and 0.07 mM in test [3]. In addition, the d tox in test [4] was 1.8.

Regarding `Br.NC(=O)N/N=C/c1ccc([N+](=O)[O-])o1`, in test [1], the C1.6 is listed as 0.05 mM. Also, the C50 is listed as 0.2 mM in test [2] and 1.7 mM in test [3]. In addition, the d tox in test [4] came to 8.5.

Turning to `CC1(C)CN1C(=O)c1ccc([N+](=O)[O-])o1`, the C1.6 in test [1] amounted to 0.1 mM. The C50 in test [2] and in test [3] was 0.18 mM each time. The d tox in test [4] is 1.

`COCC(O)Cn1ccnc1[N+](=O)[O-]` (configuration not stated) [MISONIDAZOLE]: the C1.6 in test [1] was found to be 0.3 mM. Also, the results for the C50 in test [2] and in test [3] were 4 mM and 45 mM, respectively. Besides, in test [4], the d tox worked out at 11.3.

`C=CCNC(=O)c1ccc([N+](=O)[O-])o1`: the C1.6 in test [1] is 0.05 mM. In addition, the C50 is listed as 0.045 mM in test [2] and 0.08 mM in test [3]. For the same compound, the d tox in test [4] is 1.8.

For the compound `C=CCNC(=O)/C=C/c1ccc([N+](=O)[O-])o1`, the C1.6 in test [1] is recorded as 0.03 mM. In addition, the C50 turned out to be 0.025 mM in test [2] and 0.06 mM in test [3]. Also, the d tox in test [4] worked out at 2.4.

On to `C[C@@H]1[C@H](C)N1CC(O)CNC(=O)C1OC1c1ccc([N+](=O)[O-])o1` (some centres not stated), for which the C1.6 in test [1] was 0.025 mM. Also, the C50 in test [2] and in test [3] was 0.012 mM in each case. The d tox in test [4] was 1.

Take `CC1(C)CN1CC(O)CNC(=O)/C=C/c1ccc([N+](=O)[O-])o1` (configuration not stated): the C1.6 in test [1] turned out to be 0.008 mM. Further, the C50 is 0.01 mM in test [2] and 0.045 mM in test [3]. Also, the d tox in test [4] came to 4.5.

For `O=[N+]([O-])c1nccn1CC(O)CN1CC1` (configuration not stated), the C1.6 in test [1] worked out at 0.1 mM. Further, the C50 is 0.0045 mM in test [2] and 0.3 mM in test [3]. Moreover, the d tox in test [4] is 66.6.

Regarding `C[C@@H]1[C@H](C)N1CC(O)CNC(=O)c1ccc([N+](=O)[O-])o1` (some centres not stated), in test [1], the C1.6 was determined as 0.05 mM. The results for the C50 in test [2] and in test [3] were 0.02 mM and 0.06 mM, respectively. Moreover, in test [4], the d tox is 3.

With `C=CCOC(=O)c1ccc([N+](=O)[O-])o1`, the C1.6 in test [1] is 0.05 mM. Besides, the figures for the C50 in test [2] and in test [3] were 0.025 mM and 0.1 mM, respectively. Also, the d tox in test [4] amounted to 4.

In the case of `C=CCNC(=O)c1cc([N+](=O)[O-])oc1C`, the C1.6 in test [1] worked out at 0.075 mM. In addition, the C50 in test [2] is reported as 0.8 mM; in test [3], 0.35 mM. Moreover, the d tox in test [4] worked out at 0.4.

Regarding `Br.O=[N+]([O-])c1nccn1CC(O)CNCCBr` (configuration not stated), the C1.6 in test [1] is 0.1 mM. Moreover, the C50 came out at 0.09 mM in test [2] and 2.3 mM in test [3]. Besides, in test [4], the d tox was determined as 25.6.

Turning to `CC(C)(CO)NC(=O)c1ccc([N+](=O)[O-])o1`, the C1.6 in test [1] came out at 0.05 mM. For the same compound, the C50 is 0.12 mM in test [2] and 0.25 mM in test [3]. The Max dose in test [5] amounted to 100 mM/kg. Besides, in test [4], the d tox worked out at 2.1.

On to `O=C(NCC1CO1)c1ccc([N+](=O)[O-])o1` (configuration not stated), for which the C1.6 in test [1] was 0.02 mM. The C50 in test [2] and in test [3] was 0.05 mM in each case. The compound further registered a Max dose in test [5] of 50 mM/kg. Further, in test [4], the d tox amounted to 1.

As for `C=CCNC(=O)c1cc([N+](=O)[O-])c(C)o1`, the C50 in test [2] was 0.03 mM; in test [3], 0.015 mM. Moreover, in test [4], the d tox came to 0.5.

For the compound `Br.C[C@H](Br)[C@H](C)NCC(O)CNC(=O)c1ccc([N+](=O)[O-])o1` (some centres not stated), the C1.6 in test [1] stood at 0.03 mM. Besides, the C50 is 0.025 mM in test [2] and 0.14 mM in test [3]. Moreover, in test [4], the d tox turned out to be 5.6.

Turning to `Cc1oc([N+](=O)[O-])cc1C(=O)NCC1CO1` (configuration not stated), the C1.6 in test [1] worked out at 0.04 mM. The C50 in test [2] and in test [3] was 0.1 mM in each case. In test [4], the d tox worked out at 1.

Take `O=C(/C=C/c1ccc([N+](=O)[O-])o1)NCC1CO1` (configuration not stated): in test [1], the C1.6 came to 0.008 mM. Moreover, the C50 in test [2] was found to be 0.01 mM; in test [3], 0.03 mM. In test [5], this compound had a Max dose of 25 mM/kg. For the same compound, the d tox in test [4] was 3.

Source of the values: ChEMBL document CHEMBL1125078, “Synthesis and evaluation of novel electrophilic nitrofuran carboxamides and carboxylates as radiosensitizers and bioreductively activated cytotoxins” (1990).
